Read-outs that look alike come from different tables or passages of the source.
Experiments:
[1] = system: P falciparum and P vivax field isolates; details: ex-vivo; cited from earlier work
[2] = system: Plasmodium vivax; test: Asexual parasite clearance parameters; type: in vivo; details: P vivax
In short: (§1)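 Parasitaemia was counted by microscopy before one oral dose of the test compound and every 4 h over days 0–3. If two consecutive negative readings were not reached, the stay was extended to 7 days with counts every 6 h until clearance. Clearance kinetics, including lag time before parasite decline, followed WWARN statistical procedures. Kaplan-Meier analyses used a modified ITT population.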

[3] = system: P falciparum; details: single dose of 400 mg administered 1 day before parasite challenge; cited from earlier work
[4] = system: P. falciparum; test: MIC/MPC estimate from nadir of parasitaemia in recrudescing patients; type: in vivo, Plasmodium falciparum; details: 400 mg
[5] = system: Plasmodium falciparum; test: Phase 2a single-dose efficacy: PCR-adjusted ACPR, thick blood smear microscopy; type: in vivo; details: P falciparum
In short: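 P falciparum patients (1000–35 000 asexual parasites per μL) received one oral dose of 400 or 250 mg. Treatment failure was read by thick blood smear microscopy; the first cohort initially used quantitative PCR. PCR adjustment distinguished recrudescence from new infection. ACPR was scored at days 14 and 28. ITT included all dosed patients; per-protocol excluded those who vomited, took other medication, had protocol violations or lacked data.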

[6] = cited from earlier work
[7] = system: P. falciparum Dd2 B2 clone; details: dhodh Gly181Cys mutation; cited from earlier work
[8] = target: PvDHODH enzyme; details: truncated recombinant enzymes; cited from earlier work
[9] = system: Plasmodium falciparum; test: Asexual parasite clearance parameters; type: in vivo; details: P falciparum
In short: as §1

[10] = Adverse events in malaria patients; type: in vivo, human
In short: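 Patients received one oral dose of the test compound in suspension: 400 or 250 mg for P falciparum, and 400, 600 or 800 mg for P vivax. They were kept in clinic with checks every 4 h over days 0–3. Safety follow-up lasted 35 days. Safety was analysed in all patients who received at least one dose.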

[11] = Pharmacokinetics in malaria patients; type: in vivo, human
In short: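 A further sample was taken on day 5 or 7, depending on day-3 parasitaemia. Later samples were taken on days 10–11, 14, 17–18, 21, 24–25, 28 and 35. Parameters were AUC0-t, AUC0-168, AUC0-inf, Cmax, tmax, t1/2, C168h and λinf.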

[12] = system: P falciparum; details: for a 60 kg patient; cited from earlier work
[13] = system: Plasmodium falciparum DHODH; details: cited from earlier work
[14] = 12-lead and Holter ECG safety analysis in malaria patients; type: in vivo, human
In short: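 Adults with uncomplicated malaria (18–70 years, 45–90 kg) received one oral dose of the test compound in suspension, ideally fasted. QT interval was corrected by Fridericia (QTcF) and compared with baseline. PR and QRS intervals were also recorded during the study.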

[15] = system: Plasmodium vivax; test: Gametocytaemia by microscopy; type: in vivo; details: cohort 2b, P vivax, 600 mg
In short: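 Patients with P vivax malaria received one oral dose of the test compound: 400 mg in cohort 1b or 600 mg in cohort 2b. Gametocytaemia was assessed by microscopy throughout the 28-day follow-up. The measure was conversion from microscopy-negative at the start of treatment to gametocyte-positive.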

[16] = system: Plasmodium vivax; test: Phase 2a single-dose efficacy: crude cure, thick blood smear microscopy; type: in vivo
In short: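 P vivax patients (1000–35 000 asexual parasites per μL) received one oral dose of 400, 600 or 800 mg. Crude cure meant clearance of asexual parasites within 7 days with no later recurrence, read by thick smear microscopy without PCR adjustment. It was scored at day 14, and cure at day 28. Rescue treatment was given if parasites remained at day 7. Analysis used ITT and per-protocol populations.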

[17] = cohort 1a (n=13), P falciparum, 400 mg
[18] = cohort 1b (n=5), P vivax, 400 mg
[19] = cohort 2a (n=11), P falciparum, 250 mg
[20] = cohort 2b (n=9), P vivax, 600 mg
[21] = cohort 3b (n=7), P vivax, 800 mg

SMILES: Cc1cc(Nc2ccc(C(F)(F)F)nc2)n2nc(C(C)(F)F)nc2n1 [DSM421, reference compound]
- efficacy for P falciparum compared with P vivax [1]: equal efficacy

SMILES: Cc1cc(Nc2ccc(S(F)(F)(F)(F)F)cc2)n2nc(C(C)(F)F)nc2n1 [DSM265]
- Profiles with lag ([2]; cohort 1b, 400 mg, 4 profiles analysed): 3
- Profiles with lag ([2]; cohort 2b, 600 mg, 9 profiles analysed): 3
- Profiles with lag ([2]; cohort 3b, 800 mg, 6 profiles analysed): 1
- protection from infection [3]: complete protection
- efficacy for P falciparum compared with P vivax [1]: five-times better
- estimated duration of exposure greater than the minimum parasiticidal concentration [4]: around 10 days
- patients achieving ACPR at day 28 ([5]; 250 mg, ITT): 55%
- patients achieving PCR-adjusted ACPR at day 14 ([5]; 250 mg, ITT): 73%
- patients achieving ACPR at day 28 ([5]; 250 mg, per-protocol): 60%
- patients achieving PCR-adjusted ACPR at day 14 ([5]; 250 mg, per-protocol): 80%
- patients achieving PCR-adjusted ACPR at day 14 ([5]; 400 mg single oral dose, per-protocol): 100%
- patients achieving ACPR at day 28 ([5]; 400 mg, ITT): 69%
- patients achieving PCR-adjusted ACPR at day 14 ([5]; 400 mg, ITT): 85%
- patients achieving ACPR at day 28 ([5]; 400 mg, per-protocol): 89%
- duration of effectiveness (pharmacokinetic profile) ([6]; after a single oral dose in the range of 200–400 mg): more than 8 days
- tolerability ([6]; healthy participants, single doses of ≤1200 mg): generally well tolerated
- reduction in potency [7]: 26 times
- IC50 for the PvDHODH enzyme relative to PfDHODH [8]: two times higher
- Profiles with lag ([9]; cohort 1a, 400 mg, 8 profiles analysed): 4
- Profiles with lag ([9]; cohort 2a, 250 mg, 7 profiles analysed): 5
- patients with headache ([10]; all 45 patients): 40%
- patients with pyrexia ([10]; all 45 patients): 44%
- abnormal haematology laboratory results considered clinically significant ([10]; all patients): No patients
- treatment-related serious adverse events or adverse events leading to study discontinuation ([10]; all patients): no patients
- Adverse event of special interest [10, 17]: 2 (15%) number of patients (%)
- Any adverse event [10, 17]: 10 (77%) number of patients (%)
- Serious adverse event [10, 17]: 0 number of patients (%)
- Severe adverse event [10, 17]: 0 number of patients (%)
- Treatment-related adverse event [10, 17]: 3 (23%) number of patients (%)
- Adverse event of special interest [10, 18]: 0 number of patients (%)
- Any adverse event [10, 18]: 4 (80%) number of patients (%)
- Serious adverse event [10, 18]: 0 number of patients (%)
- Severe adverse event [10, 18]: 1 (20%) number of patients (%)
- Treatment-related adverse event [10, 18]: 1 (20%) number of patients (%)
- Adverse event of special interest [10, 19]: 3 (27%) number of patients (%)
- Any adverse event [10, 19]: 7 (64%) number of patients (%)
- Serious adverse event [10, 19]: 1 (9%) number of patients (%)
- Severe adverse event [10, 19]: 2 (18%) number of patients (%)
- Treatment-related adverse event [10, 19]: 2 (18%) number of patients (%)
- Adverse event of special interest [10, 20]: 1 (11%) number of patients (%)
- Any adverse event [10, 20]: 7 (78%) number of patients (%)
- Serious adverse event [10, 20]: 0 number of patients (%)
- Severe adverse event [10, 20]: 0 number of patients (%)
- Treatment-related adverse event [10, 20]: 0 number of patients (%)
- Adverse event of special interest [10, 21]: 0 number of patients (%)
- Any adverse event [10, 21]: 6 (86%) number of patients (%)
- Serious adverse event [10, 21]: 0 number of patients (%)
- Severe adverse event [10, 21]: 0 number of patients (%)
- Treatment-related adverse event [10, 21]: 0 number of patients (%)
- tolerability ([10]; single oral dose 250-800 mg, all patients): well tolerated
- dose proportionality based on Cmax and AUC0-∞ ([11]; P falciparum patients, 250 mg or 400 mg): dose proportional
- dose proportionality of exposure ([11]; P vivax patients, 400 mg to 800 mg): slightly subproportional
- Tmax ([11]; human, plasma, oral, tmax, seen for the other patients): 6 to 8 h
- predicted efficacious single curative dose [12]: 340 mg
- in-vitro selectivity for Plasmodium falciparum DHODH over its human ortholog [13]: very high
- values for QTcF recorded ([14]; in a few patients): 450 to 500 ms
- QTcF changes from baseline ([14]; more patients with P falciparum than P vivax): 30 to 60 ms
- patients negative for gametocytaemia at baseline who became positive [15]: 13%
- patients achieving crude cure at day 14 ([16]; P vivax, 400 mg, ITT (five patients)): none
- patients achieving crude cure at day 14 ([16]; P vivax, 400 mg, per-protocol (four patients)): none
- patients achieving crude cure at day 14 ([16]; P vivax, 600 mg, ITT): 33%
- patients achieving crude cure at day 14 ([16]; P vivax, 600 mg, per-protocol): 50%
- patients achieving crude cure at day 14 ([16]; P vivax, 800 mg, ITT): 14%
- patients achieving crude cure at day 14 ([16]; P vivax, 800 mg, per-protocol): 25%
- patients achieving a cure at day 28 ([16]; P vivax, all doses): No patients
- P vivax clearance ([16]; within the first 100 h, doses of 600 mg and 800 mg): 99–100%
